Calls of active or inactive are those of the source. No cut-off for these calls is given here.
What was measured:
[1] = test system: Trypanosoma brucei brucei; experiment: Antitrypanosomal activity against bloodstream forms of Trypanosoma brucei brucei strain 427 assessed as growth inhibition measured after 48 hrs by Alamar blue assay; type: functional, organism-based; settings: Trypanosoma brucei, 427, 48 h
How it was run: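 Bloodstream T. b. brucei 427 at 5 x 10^3 cells/well in supplemented HMI-9 with 10% FBS. Compounds in DMSO over 0.01–50 μM, triplicates. After 48 h exposure, Alamar blue was added for 4 h at 37°C. Fluorescence read at ex/em 530/590 nm; suramin was the positive control. EC50 = half-maximal trypanosomal viability.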

[2] = test system: Trypanosoma brucei gambiense; experiment: Antitrypanosomal activity against bloodstream forms of Trypanosoma brucei gambiense 130R assessed as growth inhibition incubated for 68 hrs followed by treated with resazurin 4 to 6 hrs by resazurin based fluorescence assay; type: functional, organism-based
How it was run: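 Bloodstream 130R at 4x10^4 parasites/well in HMI-9 with 15% heat-inactivated fetal calf and 5% human serum. Eleven 3-fold dilutions spanned 100 to 0.002 μM. Plates ran 68 h at 37 °C in 5% CO2, then resazurin for 4–6 h. Fluorescence read at ex/em 536/588 nm; melarsoprol was the control.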

[3] = test system: Trypanosoma brucei rhodesiense; experiment: Antitrypanosomal activity against bloodstream forms of Trypanosoma brucei rhodesiense STIB 900 assessed as growth inhibition incubated for 70 hrs followed by treated with resazurin 2 to 4 hrs by resazurin based fluorescence assay; type: functional, organism-based
How it was run: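 Bloodstream STIB 900 at 2x10^4 parasites/well in HMI-9 with 15% heat-inactivated horse serum. Eleven 3-fold dilutions spanned 100 to 0.002 μM. Plates ran 70 h at 37 °C in 5% CO2, then resazurin for 2–4 h. Fluorescence read at ex/em 536/588 nm; melarsoprol was the control.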

[4] = test system: HepG2; experiment: (§1) Cytotoxicity against human HepG2 cells assessed as cell growth measured after 72 hrs mby MTT assay; type: toxicity, cell-based; settings: hepg2, 72 h
How it was run: (§2)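 HepG2 in DMEM:F12 with 10% FBS were seeded at 5 x 10^5 cells/mL and allowed 18-24 h. Compounds in DMSO over 0.01–300 μM for 72 h. MTT was then added for 30 min, formazan dissolved in DMSO and absorbance read at 550 nm. Triplicates; SDS (10%) and podophyllotoxin were the controls. CC50 = half-maximal cellular viability.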

[5] = Selectivity index, ratio of CC50 for cytotoxicity against human HepG2 cells to EC50 for Antitrypanosomal activity against bloodstream forms of Trypanosoma brucei brucei strain 427; type: toxicity, cell-based; settings: read-out: Selectivity Index
[6] = Selectivity index, ratio of CC50 for cytotoxicity against human HepG2 cells to EC50 for Antitrypanosomal activity against bloodstream forms of Trypanosoma brucei gambiense 130R; type: toxicity, cell-based
[7] = Selectivity index, ratio of CC50 for cytotoxicity against human HepG2 cells to EC50 for Antitrypanosomal activity against bloodstream forms of Trypanosoma brucei rhodesiense STIB 900; type: toxicity, cell-based
[8] = test system: Trypanosoma brucei rhodesiense; experiment: Inhibition of Trypanosoma brucei rhodesiense MVAT4 strain Cathepsin-L expressed in Pichia pastoris at 10 uM relative to control
How it was run: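 Trypanosomal cathepsin L, expressed in Pichia pastoris and purified, was tested at 10 μM after 1 hour. The read-out was percentage inhibition, with E-64 as positive control.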

[9] = Metabolic stability in mouse liver microsomes assessed as half life at 0.1 uM measured for every 15 mins by HPLC-MS/MS analysis; type: ADME, Microsome; settings: 0.25 h
[10] = Metabolic stability in mouse liver S9 fraction assessed as half life at 0.1 uM measured for every 15 mins by HPLC-MS/MS analysis; type: ADME, subcellular; settings: s9, 0.25 h
[11] = as §1; type: toxicity, cell-based; settings: HepG2 cells; how it was run: as §2
[12] = Tmax in mouse at 25 mg/kg, po; type: ADME, organism-based; settings: in vivo
[13] = Half life in mouse at 25 mg/kg, po; type: ADME, organism-based; settings: in vivo
[14] = Initial plasma concentration in C57BL/6 mouse at 1 mg/kg, iv measured upto 24 hrs by LC-MS/MS analysis; type: ADME, organism-based
How it was run: (§3)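 Fasted male C57BL/6 mice (n = 3/group) were given a single IV dose of 1 mg/kg. Vehicle was 5% DMSO, 10% solutol and 85% PBS with 20% Captisol, at 1 mL/kg. Blood was taken at 0.083, 0.25, 0.5, 1, 2, 4, 6, 8 and 24 h and spun at 4°C to plasma. Plasma levels were measured by LC-MS/MS and parameters derived by non-compartmental analysis.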

[15] = Half life in C57BL/6 mouse at 1 mg/kg, iv measured upto 24 hrs by LC-MS/MS analysis; type: ADME, organism-based; settings: in vivo; how it was run: as §3
[16] = AUC (0 to t) in C57BL/6 mouse at 1 mg/kg, iv measured upto 24 hrs by LC-MS/MS analysis; type: ADME, organism-based; settings: in vivo; how it was run: as §3
[17] = AUC (0 to infinity) in C57BL/6 mouse at 1 mg/kg, iv measured upto 24 hrs by LC-MS/MS analysis; type: ADME, organism-based; settings: in vivo; how it was run: as §3
[18] = Apparent volume of distribution in C57BL/6 mouse at 1 mg/kg, iv measured upto 24 hrs by LC-MS/MS analysis; type: ADME, organism-based; settings: in vivo, read-out: Vz; how it was run: as §3
[19] = Clearance in C57BL/6 mouse at 1 mg/kg, iv measured upto 24 hrs by LC-MS/MS analysis; type: ADME, organism-based; settings: in vivo; how it was run: as §3
[20] = Volume of distribution at steady state in C57BL/6 mouse at 1 mg/kg, iv measured upto 24 hrs by LC-MS/MS analysis; type: ADME, organism-based; settings: in vivo, read-out: Vdss; how it was run: as §3
[21] = Mean residence time in C57BL/6 mouse at 1 mg/kg, iv measured upto 24 hrs by LC-MS/MS analysis; type: ADME, organism-based; settings: in vivo; how it was run: as §3
[22] = Tmax in C57BL/6 mouse at 5 mg/kg, po measured upto 24 hrs by LC-MS/MS analysis; settings: in vivo
[23] = Cmax in C57BL/6 mouse at 5 mg/kg, po measured upto 24 hrs by LC-MS/MS analysis; settings: in vivo
[24] = Half life in C57BL/6 mouse at 5 mg/kg, po measured upto 24 hrs by LC-MS/MS analysis; settings: in vivo
[25] = AUC (0 to t) in C57BL/6 mouse at 5 mg/kg, po measured upto 24 hrs by LC-MS/MS analysis; settings: in vivo
[26] = Oral bioavailability in C57BL/6 mouse at 5 mg/kg measured upto 24 hrs by LC-MS/MS analysis; settings: in vivo
[27] = AUC (0 to infinity) in C57BL/6 mouse at 5 mg/kg, po measured upto 24 hrs by LC-MS/MS analysis; settings: in vivo
[28] = Mean residence time in C57BL/6 mouse at 5 mg/kg, po measured upto 24 hrs by LC-MS/MS analysis; settings: in vivo
[29] = test system: Trypanosoma brucei rhodesiense; experiment: In vivo antitrypanosomal activity against Trypanosoma brucei rhodesiense infected in female NMRI mouse assessed survival rate at 200 mg/kg, po qd measured upto 60 days; settings: time <= 60.0 day
[30] = test system: Trypanosoma brucei brucei; experiment: In vivo antitrypanosomal activity against Trypanosoma brucei brucei AnTat1.1 trypomastigotes expressing Renilla luciferase infected in BALB/c mouse assessed reduction in parasitemia at 100 mg/kg, po treated for 5 days; settings: time 5.0 day
[31] = test system: Trypanosoma brucei brucei; experiment: In vivo antitrypanosomal activity against Trypanosoma brucei brucei AnTat1.1 trypomastigotes expressing Renilla luciferase infected in BALB/c mouse assessed suppression of parasite growth at 100 mg/kg, po treated for 5 days; settings: time 5.0 day
[32] = test system: Trypanosoma brucei brucei; experiment: In vivo antitrypanosomal activity against Trypanosoma brucei brucei AnTat1.1 trypomastigotes expressing Renilla luciferase infected in BALB/c mouse assessed suppression of parasite growth at 100 mg/kg, ip treated for 5 days; settings: time 5.0 day

| Structure (SMILES) | EC50 [1] [nM] | EC50 [2] [nM] | EC50 [3] [nM] | CC50 [4] [nM] | selectivity ratio [5] | inhibition [8] | t1/2 [9] [min] | other results |
| --- | --- | --- | --- | --- | --- | --- | --- | --- |
| CNC(=O)/C=C/[C@H](CCc1ccccc1)NC(=O)c1ccc([N+](=O)[O-])s1 | 180 | 30 | 40 | 60000 | 333 | 58.4% | > 60 | selectivity ratio [6]: 2000; selectivity ratio [7]: 1500; t1/2 [10]: 19.49 min |
| CS(=O)(=O)CCCNC(=O)c1ccc([N+](=O)[O-])s1 | 1290 |  |  | 98600 | 76.4 | 11.1% |  |  |
| CS(=O)(=O)CCCNC(=O)c1cccs1 | > 30000 |  |  | > 150000 |  | inactive |  |  |
| O=C(N[C@H](/C=C/S(=O)(=O)c1ccccc1)CCc1ccccc1)c1cc(Cl)c([N+](=O)[O-])[nH]1 | 31200 |  |  | > 160000 |  | 26.7% |  |  |
| Nc1nc(N)nc(Nc2ccc([As]3SCC(CO)S3)cc2)n1 (stereo not given) [MELARSOPROL] |  | 10 | 10 |  |  |  |  |  |
| CS(=O)(=O)/C=C/CNC(=O)c1ccc([N+](=O)[O-])o1 | 440 | 60 | 50 | 21800 | 49.5 | 21.2% | > 60 |  |
| CNC(=O)CCCNC(=O)c1ccc([N+](=O)[O-])s1 | 4120 | 1880 | 1960 | 69500 | 16.9 | inactive |  | selectivity ratio [6]: 37; selectivity ratio [7]: 35.5 |
| CS(=O)(=O)/C=C/CNC(=O)c1cccs1 | > 30000 |  |  | > 300000 |  | 23.6% |  |  |
| O=C(NC/C=C/S(=O)(=O)c1ccccc1)c1ccco1 | 1950 |  |  | 66300 | 34 | 30.6% |  |  |
| O=C(NCCCS(=O)(=O)c1ccccc1)c1ccc([N+](=O)[O-])o1 | 990 |  |  | 44600 | 45 | 15% |  |  |
| CNC(=O)/C=C/CNC(=O)c1ccc([N+](=O)[O-])o1 | 1690 | 470 | 220 | > 75000 |  | 17% |  |  |
| CNC(=O)CCCNC(=O)c1cccs1 | > 30000 |  |  | > 300000 |  | inactive |  |  |
| O=C(N[C@H](/C=C/S(=O)(=O)c1ccccc1)CCc1ccccc1)c1ccc([N+](=O)[O-])o1 | 110 | 70 | 2730 |  |  | 78.1% |  | CC50 at 72 h [11]: 5170 nM |
| Cc1ncc([N+](=O)[O-])n1CC(=O)N[C@H](/C=C/S(=O)(=O)c1ccccc1)CCc1ccccc1 | > 50000 |  |  | > 300000 |  | 44.1% |  |  |
| O=C(NC/C=C/S(=O)(=O)c1ccccc1)c1ccc([N+](=O)[O-])s1 | 6350 | 320 | 610 | 20400 |  |  |  |  |
| CSc1ccc(OCc2ncc([N+](=O)[O-])n2C)cc1 [FEXINIDAZOLE] |  |  |  |  |  |  |  | Tmax [12]: 15 min; half-life [13]: 48 min |
| CNC(=O)/C=C/[C@H](CCc1ccccc1)NC(=O)c1ccc([N+](=O)[O-])o1 | 300 | 60 | 140 | 41700 | 139 | 54.8% | > 60 | selectivity ratio [6]: 694; selectivity ratio [7]: 298; t1/2 [10]: 20.49 min |
| O=C(NC/C=C/S(=O)(=O)c1ccccc1)c1ccc([N+](=O)[O-])o1 | 980 | 200 | 1770 | 59400 | 60.6 | 17.7% | > 60 | selectivity ratio [7]: 33.5; t1/2 [10]: 12.99 min |
| CS(=O)(=O)/C=C/CNC(=O)c1ccc([N+](=O)[O-])s1 | 640 | 250 | 120 | 98600 | 154 | 23.2% | > 60 | selectivity ratio [6]: 395; selectivity ratio [7]: 822; t1/2 [10]: > 60 min |
| CNC(=O)/C=C/CNC(=O)c1ccc([N+](=O)[O-])s1 | 540 | 130 | 140 | > 75000 |  | 43.9% | > 60 | t1/2 [10]: > 60 min; C0 at 24 h [14]: 636 ng/mL; half-life [15]: 24 min; AUC(0-t) at 24 h [16]: 333 ng·h/mL; AUC [17]: 343.2 ng·h/mL; Vd [18]: 1.7 L/kg; clearance [19]: 48.8 mL/min/kg; Vd [20]: 1.6 L/kg; MRT [21]: 30 min; Tmax [22]: 18 min; Cmax [23]: 1650 ng/mL; half-life [24]: 30 min; AUC(0-t) at 24 h [25]: 1700 ng·h/mL; F [26]: 99.2%; AUC [27]: 1702.8 ng·h/mL; MRT [28]: 54 min; Activity [29]: Active; Activity [30]: Active; Activity [31]: Active; Activity [32]: Active |

Source: ChEMBL document CHEMBL5532650, “Discovery of an orally active nitrothiophene-based antitrypanosomal agent” (Eur J Med Chem, 2024)
